Measurements taken from ChEMBL document CHEMBL4689842, “EUbOPEN Chemogenomics Library wave 1” (2021).

Test system: HEK-293T
Test: Multiplex assay against HEK293T;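 for Population Tubulin-Different-Phenotype (%): share of the cells with healthy nuclei that show this phenotype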
Assay type: toxicity, cell-based
Settings: human
Outline: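 At seeding, live cells were stained with Hoechst33342, BioTracker Green Microtubule Cytoskeleton Dye, MitoTracker Red and Annexin V Alexa Fluor 680. After compound addition they were imaged on a CQ1 microscope at 37°C and 5% CO2, and CellPathfinder machine-learning gating sorted them into Hoechst high-intensity objects or normal cells, with normal cells further split into healthy, pyknosed or fragmented nuclei and pyknosed cells into mitotic or apoptotic. Tubulin, mitochondrial-mass and membrane-permeability phenotypes are given as per cents of cells with healthy nuclei.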

[1] = 12 h, 1 µM, compound concentration 1 uM, replicate 1
[2] = 12 h, 1 µM, compound concentration 1 uM, replicate 2
[3] = 12 h, 10 µM, compound concentration 10 uM, replicate 1
[4] = 12 h, 10 µM, compound concentration 10 uM, replicate 2
[5] = 24 h, 1 µM, compound concentration 1 uM, replicate 1
[6] = 24 h, 1 µM, compound concentration 1 uM, replicate 2
[7] = 24 h, 10 µM, compound concentration 10 uM, replicate 1
[8] = 24 h, 10 µM, compound concentration 10 uM, replicate 2
[9] = 48 h, 1 µM, compound concentration 1 uM, replicate 1
[10] = 48 h, 1 µM, compound concentration 1 uM, replicate 2
[11] = 48 h, 10 µM, compound concentration 10 uM, replicate 1
[12] = 48 h, 10 µM, compound concentration 10 uM, replicate 2

CCOc1cc(C(=O)N2CCC(N3CCN(C)CC3)CC2)ccc1Nc1ncc2c(n1)N(C1CCCC1)c1ccccc1C(=O)N2C
Population Apoptotic (%) [1]: 61% | Population Fragmented Nuclei (%) [1]: 16% | Population Hoechst High Intensity Objects (%) [1]: 18% | Population Membrane Permeable-Phenotype (%) [1]: 5% | Population Mitochondria Different-Phenotype (%) [1]: 93% | Population Mitotic Cells (%) [1]: 38% | Population Normal (%) [1]: 81% | Population Pyknosed Nuclei (%) [1]: 57% | Population Tubulin-Different-Phenotype (%) [1]: 81% | Total Cell Count [1]: 371 | Population Apoptotic (%) [2]: 60% | Population Fragmented Nuclei (%) [2]: 4% | Population Healthy Nuclei (%) [2]: 25% | Population Hoechst High Intensity Objects (%) [2]: 5% | Population Membrane Permeable-Phenotype (%) [2]: 9% | Population Mitochondria Different-Phenotype (%) [2]: 88% | Population Mitotic Cells (%) [2]: 39% | Population Normal (%) [2]: 94% | Population Pyknosed Nuclei (%) [2]: 70% | Population Tubulin-Different-Phenotype (%) [2]: 79% | Total Cell Count [2]: 178 | Population Apoptotic (%) [3]: 83% | Population Fragmented Nuclei (%) [3]: 8% | Population Healthy Nuclei (%) [3]: 12% | Population Hoechst High Intensity Objects (%) [3]: 15% | Population Mitochondria Different-Phenotype (%) [3]: 95% | Population Mitotic Cells (%) [3]: 16% | Population Normal (%) [3]: 84% | Population Pyknosed Nuclei (%) [3]: 79% | Population Tubulin-Different-Phenotype (%) [3]: 60% | Total Cell Count [3]: 215 | Population Apoptotic (%) [4]: 92% | Population Fragmented Nuclei (%) [4]: 5% | Population Healthy Nuclei (%) [4]: 6% | Population Hoechst High Intensity Objects (%) [4]: 7% | Population Membrane Permeable-Phenotype (%) [4]: 0% | Population Mitochondria Different-Phenotype (%) [4]: 100% | Population Mitotic Cells (%) [4]: 7% | Population Normal (%) [4]: 92% | Population Pyknosed Nuclei (%) [4]: 88% | Population Tubulin-Different-Phenotype (%) [4]: 16% | Total Cell Count [4]: 216 | Population Apoptotic (%) [5]: 63% | Population Fragmented Nuclei (%) [5]: 19% | Population Hoechst High Intensity Objects (%) [5]: 19% | Population Membrane Permeable-Phenotype (%) [5]: 3% | Population Mitochondria Different-Phenotype (%) [5]: 96% | Population Mitotic Cells (%) [5]: 36% | Population Normal (%) [5]: 80% | Population Pyknosed Nuclei (%) [5]: 54% | Population Tubulin-Different-Phenotype (%) [5]: 83% | Total Cell Count [5]: 391 | Population Apoptotic (%) [6]: 66% | Population Fragmented Nuclei (%) [6]: 4% | Population Healthy Nuclei (%) [6]: 26% | Population Hoechst High Intensity Objects (%) [6]: 3% | Population Membrane Permeable-Phenotype (%) [6]: 5% | Population Mitochondria Different-Phenotype (%) [6]: 92% | Population Mitotic Cells (%) [6]: 33% | Population Normal (%) [6]: 96% | Population Pyknosed Nuclei (%) [6]: 69% | Population Tubulin-Different-Phenotype (%) [6]: 75% | Total Cell Count [6]: 204 | Population Apoptotic (%) [7]: 91% | Population Fragmented Nuclei (%) [7]: 15% | Population Healthy Nuclei (%) [7]: 4% | Population Hoechst High Intensity Objects (%) [7]: 19% | Population Membrane Permeable-Phenotype (%) [7]: 0% | Population Mitochondria Different-Phenotype (%) [7]: 100% | Population Mitotic Cells (%) [7]: 8% | Population Normal (%) [7]: 80% | Population Pyknosed Nuclei (%) [7]: 80% | Population Tubulin-Different-Phenotype (%) [7]: 37% | Total Cell Count [7]: 206 | Population Apoptotic (%) [8]: 93% | Population Fragmented Nuclei (%) [8]: 6% | Population Healthy Nuclei (%) [8]: 18% | Population Hoechst High Intensity Objects (%) [8]: 11% | Population Mitochondria Different-Phenotype (%) [8]: 97% | Population Mitotic Cells (%) [8]: 6% | Population Normal (%) [8]: 88% | Population Pyknosed Nuclei (%) [8]: 74% | Population Tubulin-Different-Phenotype (%) [8]: 21% | Total Cell Count [8]: 222 | Population Apoptotic (%) [9]: 64% | Population Fragmented Nuclei (%) [9]: 22% | Population Healthy Nuclei (%) [9]: 31% | Population Hoechst High Intensity Objects (%) [9]: 20% | Population Mitochondria Different-Phenotype (%) [9]: 91% | Population Mitotic Cells (%) [9]: 35% | Population Normal (%) [9]: 79% | Population Pyknosed Nuclei (%) [9]: 46% | Population Tubulin-Different-Phenotype (%) [9]: 65% | Total Cell Count [9]: 400 | Population Apoptotic (%) [10]: 58% | Population Fragmented Nuclei (%) [10]: 8% | Population Healthy Nuclei (%) [10]: 48% | Population Hoechst High Intensity Objects (%) [10]: 5% | Population Membrane Permeable-Phenotype (%) [10]: 0% | Population Mitochondria Different-Phenotype (%) [10]: 72% | Population Mitotic Cells (%) [10]: 41% | Population Normal (%) [10]: 94% | Population Pyknosed Nuclei (%) [10]: 43% | Population Tubulin-Different-Phenotype (%) [10]: 63% | Total Cell Count [10]: 239 | Population Apoptotic (%) [11]: 90% | Population Fragmented Nuclei (%) [11]: 23% | Population Healthy Nuclei (%) [11]: 2% | Population Hoechst High Intensity Objects (%) [11]: 20% | Population Membrane Permeable-Phenotype (%) [11]: 0% | Population Mitotic Cells (%) [11]: 9% | Population Normal (%) [11]: 79% | Population Pyknosed Nuclei (%) [11]: 74% | Population Tubulin-Different-Phenotype (%) [11]: 75% | Total Cell Count [11]: 233 | Population Apoptotic (%) [12]: 98% | Population Fragmented Nuclei (%) [12]: 13% | Population Healthy Nuclei (%) [12]: 11% | Population Hoechst High Intensity Objects (%) [12]: 10% | Population Membrane Permeable-Phenotype (%) [12]: 5% | Population Mitochondria Different-Phenotype (%) [12]: 100% | Population Mitotic Cells (%) [12]: 1% | Population Normal (%) [12]: 90% | Population Pyknosed Nuclei (%) [12]: 75% | Population Tubulin-Different-Phenotype (%) [12]: 50% | Total Cell Count [12]: 200
